Assay results reported in ChEMBL document CHEMBL4130356, “Design, synthesis and 2D QSAR study of novel pyridine and quinolone hydrazone derivatives as potential antimicrobial and antitubercular agents” (Eur J Med Chem, 2017).
Converted amounts (≈) assume the structure as drawn. The source made the active and inactive calls. No cut-off for these calls is given here.

Legend:
[1] = tested on: Mycobacterium tuberculosis; test: Antimycobacterial activity against Mycobacterium tuberculosis RCMB 010126 clinical isolate after 7 days by MABA; assay type: functional
Procedure, shortened: (§1)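 Inoculum from fresh LJ culture resuspended in 7H9-S broth with casitone, glycerol and OADC, adjusted to McFarland No. 1 and diluted 1:20. Serial two-fold compound dilutions in 7H9-S; isoniazid reference. Incubated 7 days at 37°C in air, then Alamar blue added and incubated overnight. Percent inhibition = 1 − (test well/growth-control mean) × 100; MIC = lowest concentration preventing blue-to-pink change.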

[2] = tested on: Pseudomonas aeruginosa; settings: RCMB 010043, 100 ug/ml
[3] = tested on: Staphylococcus aureus; test: Antimicrobial activity against Staphylococcus aureus RCMB 010028 after 24 hrs by serial dilution method; assay type: functional; settings: RCMB 010028, 24 h
Procedure, shortened: (§2)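 Serial twofold dilution in microtiter plates starting from a 100 mmol stock in DMSO; final concentrations 125 down to 0.12 […]. Incubated at 37°C and read on a microplate reader after 24 h. Ciprofloxacin was the reference. Run in triplicate, with the average taken. MIC was the lowest concentration inhibiting growth.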

[4] = tested on: Staphylococcus aureus; test: Antimicrobial activity against Staphylococcus aureus RCMB 010028 assessed as diameter of zone inhibition at 100 ug/ml after 24 hrs by agar well diffusion assay; assay type: functional; settings: for zone of inhibition at 100 µg/mL: RCMB 010028, 24 h, read-out: DIZ
Procedure, shortened: (§3)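 Agar well diffusion on nutrient agar plates seeded with the bacterium, using 1 cm wells. Plates were held at 4°C for 1 h for diffusion, then incubated at 37°C. Inhibition zone diameters were measured at 24 h. Ciprofloxacin was the positive control. Run in triplicate, with the mean zone reported.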

[5] = tested on: Aspergillus fumigatus; test: Antimicrobial activity against Aspergillus fumigatus RCMB 02568 assessed as diameter of zone inhibition at 100 ug/ml after 48 hrs by agar well diffusion assay; assay type: functional; settings: for zone of inhibition at 100 µg/mL: RCMB 02568, 48 h, read-out: DIZ
Procedure, shortened: (§4)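 Agar well diffusion on malt agar plates seeded with the fungus, using 1 cm wells. Plates were held at 4°C for 1 h for diffusion, then incubated at 28°C. Inhibition zone diameters were measured at 48 h. Amphotericin B was the positive control. Run in triplicate, with the mean zone reported.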

[6] = tested on: Escherichia coli; test: Antimicrobial activity against Escherichia coli RCMB 010052 assessed as diameter of zone inhibition at 100 ug/ml after 24 hrs by agar well diffusion assay; assay type: functional; settings: for zone of inhibition at 100 µg/mL: RCMB 010052, 24 h, read-out: DIZ; procedure, shortened: as §3
[7] = tested on: Streptococcus pneumoniae; test: Antimicrobial activity against Streptococcus pneumoniae RCMB 010010 assessed as diameter of zone inhibition at 100 ug/ml after 24 hrs by agar well diffusion assay; assay type: functional; settings: for zone of inhibition at 100 µg/mL: RCMB 010010, 24 h, read-out: DIZ; procedure, shortened: as §3
[8] = tested on: Pseudomonas aeruginosa; settings: RCMB 010043
[9] = tested on: Candida albicans; test: Antimicrobial activity against Candida albicans RCMB 05036 after 48 hrs by serial dilution method; assay type: functional; settings: RCMB 05036, 48 h
Procedure, shortened: (§5)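 Serial twofold dilution in microtiter plates starting from a 100 mmol stock in DMSO; final concentrations 125 down to 0.12 […]. Incubated at 28°C and read on a microplate reader after 48 h. Amphotericin B was the reference. Run in triplicate, with the average taken. MIC was the lowest concentration inhibiting growth.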

[10] = tested on: Aspergillus fumigatus; test: Antimicrobial activity against Aspergillus fumigatus RCMB 02568 after 48 hrs by serial dilution method; assay type: functional; settings: RCMB 02568, 48 h; procedure, shortened: as §5
[11] = tested on: WI-38; test: Cytotoxicity against human WI38 cells assessed as reduction in cell viability after 24 hrs by crystal violet staining-based colorimetric method; settings: WI-38, 24 h
Procedure, shortened: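 WI-38 cells were grown in DMEM with 10% FBS at 37°C and 5% CO2, then seeded at 1×10^4 cells/well. Serial twofold dilutions were added, three wells per concentration. Viability was read by crystal violet stain, solubilised in 30% acetic acid, at 490 nm. Run in triplicate. IC50 was estimated from dose-response plots.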

[12] = tested on: Escherichia coli; test: Antimicrobial activity against Escherichia coli RCMB 010052 after 24 hrs by serial dilution method; assay type: functional; settings: RCMB 010052, 24 h; procedure, shortened: as §2
[13] = tested on: Mycobacterium tuberculosis; test: Antimycobacterial activity against Mycobacterium tuberculosis RCMB 010126 clinical isolate assessed as inhibition zone after 7 days by MABA; assay type: functional; procedure, shortened: as §1
[14] = tested on: Candida albicans; test: Antimicrobial activity against Candida albicans RCMB 05036 assessed as diameter of zone inhibition at 100 ug/ml after 48 hrs by agar well diffusion assay; assay type: functional; settings: for zone of inhibition at 100 µg/mL: RCMB 05036, 48 h, read-out: DIZ; procedure, shortened: as §4
[15] = tested on: Streptococcus pneumoniae; test: Antimicrobial activity against Streptococcus pneumoniae RCMB 010010 after 24 hrs by serial dilution method; assay type: functional; settings: RCMB 010010, 24 h; procedure, shortened: as §2
[16] = Selectivity index, ratio of IC50 for human WI38 cells to MIC for Mycobacterium tuberculosis RCMB 010126 clinical isolate; assay type: toxicity; settings: read-out: Selectivity Index
Procedure, shortened: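 WI-38 human lung fibroblasts grown in DMEM with 10% FBS at 37°C and 5% CO2, seeded at 1×10^4 cells/well, and exposed to serial two-fold dilutions in triplicate. Viability read by crystal violet stain at 490 nm. IC50 taken from dose-response plots. Ratio uses this IC50 against the MABA MIC for M. tuberculosis.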

[17] = Mycobacterium tuberculosis, RCMB 010126, 168 h

Structure (SMILES) | MIC [1, 17] [µg/mL] | DIZ [2] | MIC [3] [µg/mL] | zone of inhibition at 100 µg/mL [4] [mm] | zone of inhibition at 100 µg/mL [5] [mm] | zone of inhibition at 100 µg/mL [6] [mm] | zone of inhibition at 100 µg/mL [7] [mm] | MIC [8] | MIC [9] [µg/mL] | MIC [10] [µg/mL] | IC50 [11] [µg/mL] | MIC [12] [µg/mL] | inhibition zone (IZ) [13] | zone of inhibition at 100 µg/mL [14] [mm] | MIC [15] [µg/mL] | selectivity ratio [16] | further results
Cc1nc(-c2ccc(Cl)cc2)ccc1C(=O)N/N=C/c1ccc(O)cc1 | 3.12 (≈ 8.53 µM) | inactive | 7.81 (≈ 21.3 µM) | 18.3 | 19.3 | 19.2 | 20.3 | inactive | 15.6 (≈ 42.7 µM) | 3.9 (≈ 10.7 µM) | 500 (≈ 1370 µM) | 3.9 (≈ 10.7 µM) | 53.21 mm | 17.3 | 3.9 (≈ 10.7 µM) | 160 | 
COc1ccc(OC)c(/C=N/NC(=O)c2ccc(-c3cccc(Cl)c3)nc2C)c1 | 0.39 (≈ 0.952 µM) | inactive | 1.95 (≈ 4.76 µM) | 21.3 | 22.6 | 22.3 | 22.5 | inactive | 1.95 (≈ 4.76 µM) | 0.98 (≈ 2.39 µM) | 188 (≈ 459 µM) | 0.98 (≈ 2.39 µM) | 82.35 mm | 21.2 | 0.98 (≈ 2.39 µM) | 482 | 
COc1ccc(/C=N/NC(=O)c2ccc(-c3cccc(Cl)c3)nc2C)cc1 | 1.56 (≈ 4.11 µM) | inactive | 3.9 (≈ 10.3 µM) | 19.6 | 20.6 | 20.3 | 20.9 | inactive | 7.81 (≈ 20.6 µM) | 1.95 (≈ 5.13 µM) | 500 (≈ 1320 µM) | 3.9 (≈ 10.3 µM) | 60.42 mm | 18.2 | 3.9 (≈ 10.3 µM) | 321 | 
O=C(N/N=C/c1ccc(F)cc1)c1c[nH]c2ccc(Cl)cc2c1=O |  | inactive | 31.2 (≈ 90.9 µM) | 10.6 | 11.3 | 12.7 | 12.4 | inactive | 31.2 (≈ 90.9 µM) | 15.6 (≈ 45.5 µM) |  | 62.5 (≈ 182 µM) | inactive | 10.3 | 15.6 (≈ 45.5 µM) |  | MIC [1]: inactive
COc1cc(/C=N/NC(=O)c2c[nH]c3ccc(Cl)cc3c2=O)cc(OC)c1OC |  | inactive | 15.6 (≈ 37.6 µM) | 17.3 | 18.1 | 19.3 | 18.4 | inactive | 31.2 (≈ 75.2 µM) | 7.81 (≈ 18.8 µM) |  | 3.9 (≈ 9.38 µM) | inactive | 16.3 | 7.81 (≈ 18.8 µM) |  | MIC [1]: inactive
Cc1nc(-c2ccc(Cl)cc2)ccc1C(=O)N/N=C/c1ccc(Cl)cc1Cl | 12.5 (≈ 29.8 µM) | inactive | 3.9 (≈ 9.31 µM) | 19.3 | 19.3 | 21.3 | 21.3 | inactive | 15.6 (≈ 37.3 µM) | 3.9 (≈ 9.31 µM) |  | 1.95 (≈ 4.66 µM) | 35.38 mm | 17.4 | 1.95 (≈ 4.66 µM) |  | 
COc1ccc(/C=N/NC(=O)c2c[nH]c3ccc(Cl)cc3c2=O)cc1OC | 25 (≈ 64.7 µM) | inactive | 15.6 (≈ 40.5 µM) | 17.2 | 18.4 | 21.3 | 19.1 | inactive | 15.6 (≈ 40.5 µM) | 7.81 (≈ 20.2 µM) |  | 1.95 (≈ 5.05 µM) | 31.25 mm | 16.9 | 3.9 (≈ 10.1 µM) |  | 
COc1ccc(/C=N/NC(=O)c2ccc(-c3ccc(Cl)cc3)nc2C)cc1OC | 1.56 (≈ 3.81 µM) | inactive |  |  |  |  |  |  |  |  | 443 (≈ 1080 µM) |  | 61.32 mm |  |  | 284 | diameter of the inhibition zone (DIZ) [4]: inactive; diameter of the inhibition zone (DIZ) [5]: inactive; diameter of the inhibition zone (DIZ) [6]: inactive; diameter of the inhibition zone (DIZ) [7]: inactive; diameter of the inhibition zone (DIZ) [14]: inactive
Cc1ccc(/C=N/NC(=O)c2ccc(-c3cccc(Cl)c3)nc2C)cc1 | 1.56 (≈ 4.29 µM) | inactive |  | 12.6 |  |  | 13.6 |  |  |  | 500 (≈ 1370 µM) |  | 61.24 mm |  |  | 321 | diameter of the inhibition zone (DIZ) [5]: inactive; diameter of the inhibition zone (DIZ) [6]: inactive; diameter of the inhibition zone (DIZ) [14]: inactive
O=C(N/N=C/c1ccc(Cl)cc1)c1c[nH]c2ccc(Cl)cc2c1=O | 99.8 (≈ 277 µM) | inactive | 31.2 (≈ 86.8 µM) | 15.3 | 16.3 | 20.6 | 17.3 | inactive | 62.5 (≈ 174 µM) | 31.2 (≈ 86.8 µM) |  | 1.95 (≈ 5.41 µM) | 17.8 mm | 13.6 | 15.6 (≈ 43.4 µM) |  | 
